Experimental data taken from ChEMBL document CHEMBL1128414, “Steroidal affinity labels of the estrogen receptor. 2. 17 alpha-[(Haloacetamido)alkyl]estradiols” (J Med Chem, 1995).
Calls of active or inactive are those of the source. The calls are words filed in the database; no cut-off is given here.

Legend:
[1] = molecular target: Estrogen receptor (Ovis aries, UniProt P49885+Q9TU15); test: (§1) Irreversible inhibition of [3H]estradiol binding to lamb uterine estrogen receptor; type: protein assay
Procedure, shortened: (§2)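 Lamb uterine cytosol (4 mg protein/mL, immature lamb uteri, 20 mM Tris-HCl) adjusted to pH 8.5 with NaOH, preincubated 4 h at 0 °C with 10 nM–10 µM compound or no steroid. Charcoal treatment for 30 min at 0 °C, then centrifugation. […] Specific binding is expressed as % of unexposed cytosol. IC50 is the concentration giving 50% irreversible inhibition; duplicates in two experiments.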

[2] = molecular target: T1, Estrogen receptor (Ovis aries) (UniProt P49885+Q9TU15); test: In vitro agonist/antagonist activity in estrogen regulated transcriptional activation assay; type: functional; conditions: filed as partial agonist
[3] = molecular target: T1, Estrogen receptor (Ovis aries); test: Relative efficiency(RE) in irreversible inhibition of lamb uterine estrogen receptor relative to iodoacetamide 23
[4] = molecular target: T1, Estrogen receptor (Ovis aries)
[5] = molecular target: T1, Estrogen receptor (Ovis aries); test: as §1; type: protein assay; procedure, shortened: as §2
[6] = molecular target: T1, Estrogen receptor (Ovis aries); test: In vitro agonist activity in estrogen regulated transcriptional activation assay; type: functional; conditions: filed as agonist
[7] = molecular target: T1, Estrogen receptor (Ovis aries); test: In vitro antagonist activity in estrogen regulated transcriptional activation assay; type: functional; conditions: filed as antagonist

| Compound | IC50 [1] | Hormonal activity [2] | RE [3] | RAC app [4] | Covalent binding [5] | Hormonal activity [6] | Hormonal activity [7] |
| --- | --- | --- | --- | --- | --- | --- | --- |
| C[C@]12CC[C@@H]3c4ccc(O)cc4CC[C@H]3[C@@H]1CC[C@@]2(O)CCCNC(=O)CBr | 53 nM | Partial agonist | 0.34 | 0.019 | Active | – | – |
| CC(=O)NCCC[C@]1(O)CC[C@H]2[C@@H]3CCc4cc(O)ccc4[C@H]3CC[C@@]21C | – | Partial agonist | – | 0.0084 | inactive | – | – |
| C[C@]12CC[C@@H]3c4ccc(O)cc4CC[C@H]3[C@@H]1CC[C@@]2(O)CCOS(C)(=O)=O | – | – | – | 0.15 | inactive | Agonist | – |
| C[C@]12CC[C@@H]3c4ccc(O)cc4CC[C@H]3[C@@H]1CC[C@@]2(O)CCCNC(=O)CI | 18 nM | Partial agonist | 1 | 0.0084 | Active | – | – |
| C[C@]12CC[C@@H]3c4ccc(O)cc4CC[C@H]3[C@@H]1CC[C@@]2(O)CCNC(=O)CBr | 1600 nM | Partial agonist | 0.011 | 0.017 | Active | – | – |
| C[C@]12CC[C@@H]3c4ccc(O)cc4CCC3[C@@H]1CC[C@@]2(O)CNC(=O)CBr (single isomer, unassigned) | 9700 nM | – | 0.0019 | 0.0076 | Active | – | Antagonist |
